From publication PMC6605687 (The Journal of General Physiology, 2019) come the findings set out here.

Substitutions are numbered along the chain they refer to.

What all share (type): cell-based
One assay concerns the target T1, rP2X2 Lys69Gln (Rattus norvegicus, UniProt P49653, K69Q).
T1 sequence (P49653 1-472 K69Q): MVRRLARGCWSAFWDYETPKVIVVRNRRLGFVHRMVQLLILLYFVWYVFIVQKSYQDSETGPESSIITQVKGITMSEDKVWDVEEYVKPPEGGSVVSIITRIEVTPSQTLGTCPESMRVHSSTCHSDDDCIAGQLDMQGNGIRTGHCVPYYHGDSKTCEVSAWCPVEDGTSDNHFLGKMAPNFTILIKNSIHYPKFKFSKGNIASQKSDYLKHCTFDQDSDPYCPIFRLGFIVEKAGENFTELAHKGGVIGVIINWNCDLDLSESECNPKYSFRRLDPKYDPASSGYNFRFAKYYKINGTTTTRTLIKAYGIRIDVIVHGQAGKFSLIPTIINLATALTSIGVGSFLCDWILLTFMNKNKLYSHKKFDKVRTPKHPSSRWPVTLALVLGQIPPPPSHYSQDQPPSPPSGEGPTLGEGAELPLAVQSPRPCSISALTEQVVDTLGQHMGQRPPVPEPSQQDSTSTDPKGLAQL
Put plainly: Two-electrode voltage clamp, oocytes expressing rP2X2 Lys69Gln. To be noted: for EC50: EC50, Lys69Gln. The gist of the method: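 Mutations were made by site-directed mutagenesis. Xenopus oocytes were injected with rP2X2 mRNA and incubated in L-15 at 18°C. Two-electrode voltage clamp was done 1–2 days later at −40 mV under ND96 perfusion (pH 7.4). ATP concentration-response currents were normalised and fitted to a one-component Hill equation for EC50 and Hill coefficient. Results are mean ± SEM, tested by one-way ANOVA with Dunnett's test against WT.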
(In general: Two-electrode voltage clamp is typically applied to oocytes expressing channels or transporters.)

The target of another assay is T2, rP2X2 Val70Vah (Rattus norvegicus, UniProt P49653).
T2 sequence (P49653 1-472): T1 sequence (P49653 1-472 K69Q) with Q69K
In words: Two-electrode voltage clamp, oocytes expressing rP2X2 Val70Vah.

A further assay has as its target T3, rP2X2 Ile185Vah (Rattus norvegicus, UniProt P49653).
T3 sequence (P49653 1-472): T1 sequence (P49653 1-472 K69Q) with Q69K
In words: Two-electrode voltage clamp, oocytes expressing rP2X2 Ile185Vah. The gist of the method:
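The backbone ester was introduced by nonsense suppression. TAG-mutant rP2X2 mRNA was co-injected into Xenopus oocytes with tRNA enzymatically aminoacylated with 2-hydroxyisovaleric acid. Uncharged tRNA co-injection served as the negative control. After incubation at 18°C, two-electrode voltage clamp was done at −40 mV in ND96 (pH 7.4). ATP concentration-response data were normalised and Hill-fitted for EC50 and nH, given as mean ± SEM.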

What is called EC50 is the concentration that produces a half-maximal response. Low values mean greater potency, high ones weaker potency. Regarding `Nc1ncnc2c1ncn2[C@@H]1O[C@H](COP(=O)(O)OP(=O)(O)OP(=O)(O)O)[C@@H](O)[C@H]1O` [ATP, Adenosine 5′-triphosphate], the EC50 at rP2X2 Lys69Gln was above 5000 µM; at rP2X2 Lys69Gln (mean ± SEM) it was 16600 µM; at rP2X2 Val70Vah (Val70Vah, mean ± SEM) it was 120 ± 2 µM; at rP2X2 Ile185Vah (Ile185Vah, mean ± SEM), 460 ± 20 µM. Besides, the “nH (Hill coefficient)” value at rP2X2 Lys69Gln (Lys69Gln) amounted to 2.4 ± 0.1. Also, the “Fold increase in EC50, Val70Vah versus WT” value on rP2X2 Val70Vah (Val70Vah compared with WT) is “fourfold”. Moreover, the “Fold increase in EC50 (decrease in sensitivity), Ile185Vah versus Ile185Val” value on rP2X2 Ile185Vah (Ile185Vah compared with Ile185Val) worked out at 20 fold.
